Source: ChEMBL document CHEMBL4007432, “Discovery and characterization of novel CYP1B1 inhibitors based on heterocyclic chalcones: Overcoming cisplatin resistance in CYP1B1-overexpressing lines” (Eur J Med Chem, 2017)

Assays:
[1] = target: T1, Cytochrome P450 1B1 (Homo sapiens, UniProt Q16678); experiment: Inhibition of human liver CYP1B1 expressed in Saccharomyces cerevisiae YY7 microsomal membranes using 7-ethoxyresorufin as substrate after 10 mins by fluorescence assay
T1 sequence (Q16678 whole entry): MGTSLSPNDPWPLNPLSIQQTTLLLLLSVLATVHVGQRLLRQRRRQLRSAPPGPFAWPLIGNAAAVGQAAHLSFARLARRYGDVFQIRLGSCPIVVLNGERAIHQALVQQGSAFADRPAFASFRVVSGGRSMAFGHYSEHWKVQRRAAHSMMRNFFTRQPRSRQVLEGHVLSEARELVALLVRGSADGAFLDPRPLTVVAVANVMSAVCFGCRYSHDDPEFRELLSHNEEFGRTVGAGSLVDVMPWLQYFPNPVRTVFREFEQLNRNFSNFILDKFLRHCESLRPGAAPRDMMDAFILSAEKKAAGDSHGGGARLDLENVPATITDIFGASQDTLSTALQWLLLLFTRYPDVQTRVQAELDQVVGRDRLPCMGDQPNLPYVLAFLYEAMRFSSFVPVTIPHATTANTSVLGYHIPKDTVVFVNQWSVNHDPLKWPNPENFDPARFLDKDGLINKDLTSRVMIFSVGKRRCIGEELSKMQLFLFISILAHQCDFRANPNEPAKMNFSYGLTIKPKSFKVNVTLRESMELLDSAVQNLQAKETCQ
Procedure, shortened: (§1)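 Yeast microsomes (YY7 strain carrying human reductase) held 0.5 pmol CYP with an NADP+/glucose-6-phosphate/G6PDH regenerating system in KPi. Fluorogenic substrate per isoform: 7-ER, CEC, EOMCC or DBF. Six serial 1:20 dilutions were tested, DMSO ≤0.5%. Reactions ran 10 min at 37 °C and were stopped with Tris-acetonitrile. Endpoint fluorescence (530/590 nm for resorufin) was fitted by 4-parameter sigmoid. Triplicate, ≥3 experiments.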

[2] = target: T2, Cytochrome P450 1A2 (Homo sapiens, UniProt P05177); experiment: Inhibition of human liver CYP1A2 expressed in Saccharomyces cerevisiae YY7 microsomal membranes using CEC as substrate after 10 mins by fluorescence assay; type: ADME, Microsomal Membrane; procedure, shortened: as §1
T2 sequence (P05177 whole entry): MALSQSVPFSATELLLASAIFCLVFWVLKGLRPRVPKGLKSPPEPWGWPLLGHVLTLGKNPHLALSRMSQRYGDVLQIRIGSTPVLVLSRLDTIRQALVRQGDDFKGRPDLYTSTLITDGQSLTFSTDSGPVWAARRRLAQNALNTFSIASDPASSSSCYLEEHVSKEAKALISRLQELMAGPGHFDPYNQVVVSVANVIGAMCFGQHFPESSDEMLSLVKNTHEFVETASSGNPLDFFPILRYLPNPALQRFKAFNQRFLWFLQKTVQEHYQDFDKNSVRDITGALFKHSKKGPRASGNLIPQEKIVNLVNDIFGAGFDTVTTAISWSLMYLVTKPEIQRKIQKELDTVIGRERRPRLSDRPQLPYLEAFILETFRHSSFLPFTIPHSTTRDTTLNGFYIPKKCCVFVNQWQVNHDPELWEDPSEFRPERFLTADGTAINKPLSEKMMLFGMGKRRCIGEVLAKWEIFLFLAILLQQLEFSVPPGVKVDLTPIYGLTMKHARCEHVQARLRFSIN

[3] = target: T3, Cytochrome P450 1A1 (Homo sapiens, UniProt P04798); experiment: Inhibition of human liver CYP1A1 expressed in Saccharomyces cerevisiae YY7 microsomal membranes using 7-ethoxyresorufin as substrate after 10 mins by fluorescence assay; type: ADME, Microsomal Membrane; procedure, shortened: as §1
T3 sequence (P04798 whole entry): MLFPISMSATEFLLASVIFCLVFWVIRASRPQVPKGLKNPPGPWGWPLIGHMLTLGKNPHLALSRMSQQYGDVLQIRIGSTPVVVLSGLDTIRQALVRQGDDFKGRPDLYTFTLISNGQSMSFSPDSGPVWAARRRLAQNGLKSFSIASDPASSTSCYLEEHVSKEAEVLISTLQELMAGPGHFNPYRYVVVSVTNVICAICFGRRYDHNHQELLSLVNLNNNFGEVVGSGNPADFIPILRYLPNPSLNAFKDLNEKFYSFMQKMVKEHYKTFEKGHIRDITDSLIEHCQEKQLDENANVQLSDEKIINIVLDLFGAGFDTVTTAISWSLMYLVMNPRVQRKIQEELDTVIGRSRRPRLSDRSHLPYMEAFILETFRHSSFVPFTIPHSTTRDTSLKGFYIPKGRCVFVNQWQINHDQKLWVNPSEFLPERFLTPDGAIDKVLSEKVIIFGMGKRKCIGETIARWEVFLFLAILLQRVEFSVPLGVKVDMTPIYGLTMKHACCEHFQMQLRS

[4] = target: T1, Cytochrome P450 1B1; experiment: Inhibition of human liver CYP1B1 expressed in Saccharomyces cerevisiae YY7 microsomal membranes at 5 to 10 uM using 7-ethoxyresorufin as substrate after 10 mins by fluorescence assay
Procedure, shortened: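 Single-concentration screen on CYP1B1 yeast microsomes at 5 µM (10 µM per methods), with 7-ER under the regenerating-system endpoint format: 10 min at 37 °C. Percentage inhibition versus a DMSO control; each compound tested twice.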

[5] = target: Cytochrome P450 2C9 (Homo sapiens, UniProt P11712); experiment: Inhibition of human liver CYP2C9 expressed in Saccharomyces cerevisiae YY7 microsomal membranes using DBF as substrate after 10 mins by fluorescence assay; type: ADME, Microsomal Membrane
[6] = target: Cytochrome P450 3A4 (Homo sapiens, UniProt P08684); experiment: Inhibition of human liver CYP3A4 expressed in Saccharomyces cerevisiae YY7 microsomal membranes using DBF as substrate after 10 mins by fluorescence assay; type: ADME, Microsomal Membrane
[7] = target: Cytochrome P450 2D6 (Homo sapiens, UniProt P10635); experiment: Inhibition of human liver CYP2D6 expressed in Saccharomyces cerevisiae YY7 microsomal membranes using EOMCC as substrate after 10 mins by fluorescence assay; type: ADME, Microsomal Membrane; procedure, shortened: as §1
[8] = target: Cytochrome P450 2C19 (Homo sapiens, UniProt P33261); experiment: Inhibition of human liver CYP2C19 expressed in Saccharomyces cerevisiae YY7 microsomal membranes using DBF as substrate after 10 mins by fluorescence assay; type: ADME, Microsomal Membrane
Sequence of Cytochrome P450 2C19 (P33261 whole entry): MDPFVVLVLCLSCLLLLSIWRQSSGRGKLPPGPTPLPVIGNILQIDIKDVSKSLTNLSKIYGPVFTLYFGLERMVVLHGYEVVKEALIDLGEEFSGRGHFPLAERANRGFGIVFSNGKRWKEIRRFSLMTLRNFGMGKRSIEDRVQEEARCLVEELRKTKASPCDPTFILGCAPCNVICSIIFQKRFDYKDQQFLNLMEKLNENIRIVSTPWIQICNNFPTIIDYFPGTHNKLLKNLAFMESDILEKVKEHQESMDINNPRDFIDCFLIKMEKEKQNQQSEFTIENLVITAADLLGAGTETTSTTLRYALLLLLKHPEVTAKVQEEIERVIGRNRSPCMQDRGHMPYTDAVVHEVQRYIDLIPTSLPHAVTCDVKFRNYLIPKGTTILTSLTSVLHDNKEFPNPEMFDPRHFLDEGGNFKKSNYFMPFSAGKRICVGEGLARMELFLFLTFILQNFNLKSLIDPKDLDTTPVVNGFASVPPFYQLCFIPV

Sequence of Cytochrome P450 3A4 (P08684 whole entry): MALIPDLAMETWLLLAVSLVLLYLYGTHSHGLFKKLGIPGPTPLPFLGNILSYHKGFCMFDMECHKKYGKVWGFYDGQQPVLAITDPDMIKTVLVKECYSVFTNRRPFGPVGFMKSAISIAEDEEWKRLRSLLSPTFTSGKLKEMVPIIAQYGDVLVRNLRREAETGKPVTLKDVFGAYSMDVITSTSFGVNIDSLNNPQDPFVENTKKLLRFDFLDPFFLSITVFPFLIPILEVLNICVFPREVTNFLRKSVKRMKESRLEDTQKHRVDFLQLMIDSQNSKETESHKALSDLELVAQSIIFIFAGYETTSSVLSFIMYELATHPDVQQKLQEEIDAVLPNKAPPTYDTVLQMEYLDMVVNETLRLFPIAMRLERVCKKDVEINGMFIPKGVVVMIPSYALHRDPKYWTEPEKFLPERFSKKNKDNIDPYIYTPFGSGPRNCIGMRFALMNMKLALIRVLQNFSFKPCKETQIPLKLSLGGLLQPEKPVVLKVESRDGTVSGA
Sequence of Cytochrome P450 2D6 (P10635 whole entry): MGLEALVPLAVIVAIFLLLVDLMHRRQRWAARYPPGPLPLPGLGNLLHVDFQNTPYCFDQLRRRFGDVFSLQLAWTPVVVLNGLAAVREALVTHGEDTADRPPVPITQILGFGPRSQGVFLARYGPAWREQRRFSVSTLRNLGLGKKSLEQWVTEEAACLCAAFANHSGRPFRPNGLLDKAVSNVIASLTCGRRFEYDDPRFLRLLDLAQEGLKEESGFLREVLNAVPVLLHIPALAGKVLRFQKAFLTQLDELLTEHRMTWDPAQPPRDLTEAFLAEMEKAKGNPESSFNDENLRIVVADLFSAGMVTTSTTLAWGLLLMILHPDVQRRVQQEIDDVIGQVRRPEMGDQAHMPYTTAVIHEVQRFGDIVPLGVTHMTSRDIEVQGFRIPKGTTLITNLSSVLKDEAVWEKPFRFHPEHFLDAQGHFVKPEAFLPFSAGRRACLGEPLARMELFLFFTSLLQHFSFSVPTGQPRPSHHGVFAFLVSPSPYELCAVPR
Sequence of Cytochrome P450 2C9 (P11712 whole entry): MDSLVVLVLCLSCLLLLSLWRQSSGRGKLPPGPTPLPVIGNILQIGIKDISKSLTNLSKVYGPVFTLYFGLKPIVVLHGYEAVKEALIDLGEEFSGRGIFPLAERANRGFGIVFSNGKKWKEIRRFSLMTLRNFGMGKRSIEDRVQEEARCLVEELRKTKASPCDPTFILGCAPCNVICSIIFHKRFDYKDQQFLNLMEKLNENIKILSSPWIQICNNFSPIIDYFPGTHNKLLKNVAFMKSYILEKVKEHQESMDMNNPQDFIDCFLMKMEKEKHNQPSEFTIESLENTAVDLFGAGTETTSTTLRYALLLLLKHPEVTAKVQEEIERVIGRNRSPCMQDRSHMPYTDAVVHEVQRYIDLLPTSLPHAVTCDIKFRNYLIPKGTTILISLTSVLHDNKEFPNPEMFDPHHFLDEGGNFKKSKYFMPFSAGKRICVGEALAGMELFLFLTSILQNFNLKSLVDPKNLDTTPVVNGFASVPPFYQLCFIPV

Compound | IC50 [1] [nM] | IC50 [2] [nM] | IC50 [3] [nM] | inhibition (INH) [4] | IC50 [5] [nM] | IC50 [6] [nM] | IC50 [7] [nM] | IC50 [8] [nM]
COc1ccc(C(=O)/C=C/c2cccnc2)cc1OC | 176 | 705 | 3100 | Active |  |  |  | 
O=C(/C=C/c1cccnc1)c1ccc(-c2ccccc2)cc1 | 189 | 2300 | 17000 | Active |  |  |  | 
O=C(/C=C/c1cccnc1)c1cccc(Br)c1 | 64 | 162 | 2600 | Active | > 20000 | 14000 | 8000 | > 20000
O=C(/C=C/c1cccnc1)c1cccc2ccccc12 | 23 | 214 | 958 | Active | > 20000 | 6000 | 1300 | > 20000
COc1ccc(/C=C/C(=O)c2cccnc2)c(OC)c1OC | 31 | 168 | 297 | Active | > 20000 | 11800 | 8800 | > 20000
O=C(/C=C/c1ccc(Cl)c(Cl)c1)c1cccnc1 | 96 | 624 | 2000 | Active | > 20000 | 15000 | 10200 | > 20000
COc1ccc(/C=C/C(=O)c2cccnc2)cc1OC | 19 | 258 | 1400 | Active | > 20000 | 53000 | 1100 | > 20000
O=C(/C=C/c1ccccc1)c1cccnc1 | 77 | 4700 | 31800 | Active | > 20000 | 11100 | 8200 | > 20000
COc1ccc(/C=C/C(=O)c2cccnc2)cc1O | 112 | 1700 | 2600 | Active |  |  |  | 
COc1ccccc1/C=C/C(=O)c1cccnc1 | 15 | 220 | 4700 | Active | > 20000 | 1520 | 1740 | > 20000
COc1ccc(C(=O)/C=C/c2cccnc2)c(OC)c1OC | 137 | 176 | 5300 | Active |  |  |  | 
COc1ccc(C(=O)/C=C/c2cccnc2)c(OC)c1 | 93 | 432 | 1500 | Active | > 20000 | 11000 | 7700 | > 20000
O=C(/C=C/c1ccc(F)c(F)c1)c1cccnc1 | 120 | 860 | 11800 | Active |  |  |  | 
O=C(/C=C/c1ccncc1)c1ccc2ccccc2c1 | 187 | 300 | 907 | Active |  |  |  | 
COc1cccc(C(=O)/C=C/c2cccnc2)c1 | 130 | 480 | 3500 | Active |  |  |  | 
O=C(/C=C/c1cccnc1)c1ccc2ccccc2c1 | 15 | 636 | 349 | Active | > 20000 | 28000 | 4400 | > 20000
O=C(/C=C/c1ccc2c(c1)OCO2)c1cccnc1 | 29 | 1500 | 1500 | Active | > 20000 | 12000 | 14000 | > 20000
O=C(/C=C/c1cccc(O)c1)c1cccnc1 | 466 | 2900 | 25000 | Active |  |  |  | 
O=C(/C=C/c1cccnc1)c1ccc2ccc3cccc4ccc1c2c34 | 162 | 2100 | 2200 | Active |  |  |  | 
COc1cc(/C=C/C(=O)c2cccnc2)cc(OC)c1OC | 349 | 515 | 288 | Active |  |  |  | 
COc1ccc(C(=O)/C=C/c2cccnc2)cc1 | 525 | 2400 | 3600 | Active |  |  |  | 
O=C(/C=C/c1cccnc1)c1cc2ccccc2c2ccccc12 | 133 | 669 | 58 | Active |  |  |  | 
COc1cc(OC)cc(C(=O)/C=C/c2cccnc2)c1 | 106 | 306 | 879 | Active |  |  |  | 
